Calls of active or inactive are those of the source. The calls are words filed in the database; no cut-off is given here.
How the values were obtained:
Staphylococcus aureus = assay: Antimicrobial activity against methicillin-resistant Staphylococcus aureus isolate C623 by CLSI method; format: functional
Salmonella typhimurium = assay: Antimicrobial activity against Salmonella enterica Typhimurium C587 by CLSI method; format: functional, organism-based; details: Salmonella enterica subsp. enterica serovar Typhimurium
Method in brief: (§1)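 Broth MIC determination following Clinical and Laboratory Standards Institute methods. Panel: Gram-positive S. aureus C622, MRSA C623, S. epidermidis C960, B. subtilis C971, E. faecalis C625; Gram-negative S. enterica Typhimurium C587, E. coli C498, P. aeruginosa H187. Activity read as minimum inhibitory concentration.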

Nucleic Acid [1] = assay: Binding affinity to Escherichia coli pUC19 DNA assessed as relaxation of supercoiled DNA at 100 uM by agarose gel electrophoresis; format: nucleic-acid assay
Method in brief: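 DNA in 10 mM Tris-Cl pH 8.5, diluted into Tris pH 7.4 (final 5 mM) and NaCl (final 50 mM). Jadomycin added without copper; volume 20 μL; 2 h at 37 °C. Quenched with loading buffer, electrophoresed on 1% agarose containing ethidium bromide (0.75 μg mL−1), 30 min at 8 V cm−1 in 1× TAE. UV visualization.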

Pseudomonas aeruginosa = assay: Antimicrobial activity against Pseudomonas aeruginosa H187 by CLSI method; format: functional, organism-based; method in brief: as §1
Escherichia coli = assay: Antimicrobial activity against Escherichia coli C498 by CLSI method; format: functional, organism-based; method in brief: as §1
[2] = system: Staphylococcus epidermidis; assay: Antimicrobial activity against Staphylococcus epidermidis C960 by CLSI method; format: functional; method in brief: as §1
Nucleic Acid [3] = assay: Binding affinity to Escherichia coli pUC19 DNA assessed as relaxation of supercoiled DNA at 0.1 to 100 uM by agarose gel electrophoresis in presence of Cu ions; format: nucleic-acid assay
Method in brief: (§2)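 DNA supplied in 10 mM Tris-Cl pH 8.5, diluted into Tris pH 7.4 (final 5 mM) plus NaCl (final 50 mM). Jadomycins premixed 1:1 with Cu(OAc)2 added; final volume 20 μL. Incubated 2 h at 37 °C, quenched with loading buffer, run on 1% agarose with ethidium bromide (0.75 μg mL−1), 30 min at 8 V cm−1 in 1× TAE. Bands visualized by UV transillumination.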

[4] = Cytotoxicity against human NCI60 cells; format: functional
Method in brief: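 NCI 60-cell-line screen covering leukemia, NSCLC, colon, CNS, melanoma, ovarian, renal, prostate and breast lines. Five doses spanning 5 log10, top concentration 32 μM. Percent growth and mean optical density measured per NCI protocol. OD plotted against concentration to give GI50, TGI and LC50, reported as median (range) over up to 59 lines.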

Nucleic Acid [5] = assay: Binding affinity to Escherichia coli pUC19 DNA assessed as relaxation of supercoiled DNA by agarose gel electrophoresis in presence of Cu ions; format: nucleic-acid assay; method in brief: as §2

SMILES	MIC (Staphylococcus aureus) [µg/mL]	Activity (Salmonella typhimurium)	Activity (Nucleic Acid [1])	Activity (Pseudomonas aeruginosa)	Activity (Escherichia coli)	MIC [2] [µg/mL]	Activity (Nucleic Acid [3])	GI50 [4] [µM]	LC50 [4] [µM]	TGI [4] [µM]	EC50 (Nucleic Acid [5]) [µM]
CCC[C@@H]1C(=O)OC2c3cc(C)cc(O)c3C3=C(C(=O)c4c(O[C@H]5C[C@@H](O)[C@@H](O)[C@H](C)O5)cccc4C3=O)N21 (mixture of isomers)	32	inactive	inactive	inactive	inactive	4	Dose-dependent effect	4.9	19	10	86
CCCC[C@@H]1C(=O)OC2c3cc(C)cc(O)c3C3=C(C(=O)c4c(O[C@H]5C[C@@H](O)[C@@H](O)[C@H](C)O5)cccc4C3=O)N21 (mixture of isomers)	32	inactive	inactive	inactive	inactive	4	Dose-dependent effect	4.2	18	8.7	144

Source: ChEMBL document CHEMBL1938389, “Jadomycins derived from the assimilation and incorporation of norvaline and norleucine” (J Nat Prod, 2011)
